pIC50, pKi: −log10 of the molar value.
molecular target: Clostridioides difficile; test: Inhibition of Taurocholate-induced spore germination in Clostridioides difficile 630 in presence of glycine measured every minute for 90 mins; assay type: functional

C[C@H](CCC(=O)Nc1cccc(S(=O)(=O)O)c1)[C@H]1CC[C@H]2[C@@H]3[C@H](O)C[C@@H]4C[C@H](O)CC[C@]4(C)[C@H]3C[C@H](O)[C@]12C was tested. Which pKi did it give?
Its pKi is 4.30.

test system: Clostridioides difficile; test: Inhibition of Taurocholate-induced spore germination in Clostridioides difficile R20291 assessed as remaining germination activity at 125 uM in the presence of glycine measured every minute for 2 hrs relative to control; assay type: functional
In short: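 Spores purified on a HistoDenz gradient, heat-activated at 68°C for 30 min, washed, then diluted to OD580 1.0 in 100 mM sodium phosphate pH 6.0 with 5 mg/ml sodium bicarbonate. Compound at 125 μM final, in triplicate, with 6 mM taurocholate and 12 mM glycine. OD580 read every minute for 2 h and normalized to time zero. Percent germination given with standard deviation.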

How did the Activity turn out when C[C@H](CCC(=O)Nc1ccccc1)[C@H]1CC[C@H]2[C@@H]3CC[C@@H]4C[C@H](O)CC[C@]4(C)[C@H]3C[C@H](O)[C@]12C was run?
Its Activity is 3%.

For C[C@H](CCC(=O)Nc1cccc(F)c1)[C@H]1CC[C@H]2[C@@H]3[C@@H](O)C[C@@H]4C[C@H](O)CC[C@]4(C)[C@H]3CC[C@]12C, which Activity is on record?
Its Activity is 100%.

How did the Activity turn out when COc1ccccc1NC(=O)CC[C@@H](C)[C@H]1CC[C@H]2[C@@H]3[C@H](O)C[C@@H]4C[C@H](O)CC[C@]4(C)[C@H]3CC[C@]12C was run?
The Activity was 31%.

For Cc1ccc(F)cc1NC(=O)CC[C@@H](C)[C@H]1CC[C@H]2[C@@H]3CC[C@@H]4C[C@H](O)CC[C@]4(C)[C@H]3CC[C@]12C, which Activity is on record?
The Activity was 100%.

Which Activity does the source give for C[C@H](CCC(=O)Nc1ccccc1)[C@H]1CC[C@H]2[C@@H]3[C@@H](O)C[C@@H]4C[C@H](O)CC[C@]4(C)[C@H]3CC[C@]12C here?
Its Activity is 57%.

With Cc1ccc(F)cc1NC(=O)CC[C@@H](C)[C@H]1CC[C@H]2[C@@H]3CC[C@@H]4C[C@H](O)CC[C@]4(C)[C@H]3C[C@H](O)[C@]12C as the compound, how does the Activity read?
Its Activity is 65%.

With C[C@H](CCC(=O)Nc1ccccc1)[C@H]1CC[C@H]2[C@@H]3[C@H](O)C[C@@H]4C[C@H](O)CC[C@]4(C)[C@H]3CC[C@]12C as the compound, how does the Activity read?
Its Activity is 14%.

With COc1ccccc1NC(=O)CC[C@@H](C)[C@H]1CC[C@H]2[C@@H]3[C@@H](O)C[C@@H]4C[C@H](O)CC[C@]4(C)[C@H]3CC[C@]12C as the compound, how does the Activity read?
Its Activity is 100%.

C[C@H](CCC(=O)Nc1cccc(F)c1)[C@H]1CC[C@H]2[C@@H]3CC[C@@H]4C[C@H](O)CC[C@]4(C)[C@H]3CC[C@]12C was tested. Which Activity did it give?
The Activity was 100%.

With C[C@H](CCC(=O)Nc1cccc(F)c1)[C@H]1CC[C@H]2[C@@H]3CC[C@@H]4C[C@H](O)CC[C@]4(C)[C@H]3C[C@H](O)[C@]12C as the compound, how does the Activity read?
The Activity was 59%.

Cc1ccc(F)cc1NC(=O)CC[C@@H](C)[C@H]1CC[C@H]2[C@@H]3[C@H](O)C[C@@H]4C[C@H](O)CC[C@]4(C)[C@H]3CC[C@]12C was tested. Which Activity did it give?
The Activity was 66%.

For COc1ccccc1NC(=O)CC[C@@H](C)[C@H]1CC[C@H]2[C@@H]3CC[C@@H]4C[C@H](O)CC[C@]4(C)[C@H]3CC[C@]12C, which Activity is on record?
Its Activity is 100%.

For C[C@H](CCC(=O)Nc1ccccc1)[C@H]1CC[C@H]2[C@@H]3CC[C@@H]4C[C@H](O)CC[C@]4(C)[C@H]3CC[C@]12C, which Activity is on record?
Its Activity is 100%.

How did the Activity turn out when C[C@H](CCC(=O)Nc1cccc(F)c1)[C@H]1CC[C@H]2[C@@H]3[C@H](O)C[C@@H]4C[C@H](O)CC[C@]4(C)[C@H]3CC[C@]12C was run?
Its Activity is 100%.

For COc1ccccc1NC(=O)CC[C@@H](C)[C@H]1CC[C@H]2[C@@H]3CC[C@@H]4C[C@H](O)CC[C@]4(C)[C@H]3C[C@H](O)[C@]12C, which Activity is on record?
The Activity was 0.4%.

Cc1ccc(F)cc1NC(=O)CC[C@@H](C)[C@H]1CC[C@H]2[C@@H]3[C@@H](O)C[C@@H]4C[C@H](O)CC[C@]4(C)[C@H]3CC[C@]12C was tested. Which Activity did it give?
The Activity was 100%.

molecular target: Clostridioides difficile; test: Inhibition of Taurocholate-induced spore germination in Clostridioides difficile UK1 at […] by spectrophotometric method; assay type: functional

With C[C@H](CCC(=O)O)[C@H]1CC[C@H]2[C@@H]3[C@H](O)C[C@@H]4C[C@H](O)CC[C@]4(C)[C@H]3CC[C@]12C [CHENODIOL] as the compound, how does the pKi read?
Its pKi is 3.42.

With C[C@H](CCC(=O)O)[C@H]1CC[C@H]2[C@@H]3CC[C@@H]4C[C@H](O)CC[C@]4(C)[C@H]3CC[C@]12C [LITHOCHOLIC ACID] as the compound, how does the pKi read?
Its pKi is 3.98.

How did the pKi turn out when C[C@H](CCC(=O)O)[C@H]1CC[C@H]2[C@@H]3[C@@H](O)C[C@@H]4C[C@H](O)CC[C@]4(C)[C@H]3CC[C@]12C [URSODIOL] was run?
The pKi was 3.67.

test system: Clostridioides difficile; test: Inhibition of Taurocholate-induced spore germination in Clostridioides difficile R20291 in the presence of glycine measured every minute for 2 hrs; assay type: functional
In short: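 HistoDenz-purified spores were heat-activated at 68°C for 30 min and set to OD580 1.0 in 100 mM sodium phosphate pH 6.0 with 5 mg/ml bicarbonate. They were incubated with varied analog concentrations plus 6 mM taurocholate and 12 mM glycine. OD580 was read each minute for 2 h and normalized to t0. IC50 came from extent of germination plotted against log concentration.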

C[C@H](CCC(=O)Nc1ccccc1)[C@H]1CC[C@H]2[C@@H]3CC[C@@H]4C[C@H](O)CC[C@]4(C)[C@H]3C[C@H](O)[C@]12C was tested. Which pIC50 did it give?
Its pIC50 is 5.89.

COc1ccccc1NC(=O)CC[C@@H](C)[C@H]1CC[C@H]2[C@@H]3[C@H](O)C[C@@H]4C[C@H](O)CC[C@]4(C)[C@H]3CC[C@]12C was tested. Which pIC50 did it give?
Its pIC50 is 5.22.

How did the pIC50 turn out when C[C@H](CCC(=O)Nc1ccccc1)[C@H]1CC[C@H]2[C@@H]3[C@H](O)C[C@@H]4C[C@H](O)CC[C@]4(C)[C@H]3CC[C@]12C was run?
The pIC50 was 5.40.

With COc1ccccc1NC(=O)CC[C@@H](C)[C@H]1CC[C@H]2[C@@H]3CC[C@@H]4C[C@H](O)CC[C@]4(C)[C@H]3C[C@H](O)[C@]12C as the compound, how does the pIC50 read?
The pIC50 was 5.62.
